In ChEMBL document CHEMBL1177781, “Synthesis and SAR of potent inhibitors of the Hepatitis C virus NS3/4A protease: exploration of P2 quinazoline substituents” (Bioorg Med Chem Lett, 2010):

Tested on: Liver microsomes
Test: Intrinsic clearance in human liver microsomes
Assay type: ADME, Microsome
Details: not given
Procedure, shortened: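 Metabolic stability in human liver microsomes was expressed as intrinsic clearance (Cl_int, µL/min/mg).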

First: COc1ccc(-c2nc(O[C@@H]3C[C@H]4C(=O)N[C@]5(C(=O)NS(=O)(=O)C6CC6)C[C@H]5/C=C\CCCCN(C)C(=O)N4C3)c3ccc(OC)c(C)c3n2)cc1
Second: COc1ccc2c(O[C@@H]3C[C@H]4C(=O)N[C@]5(C(=O)NS(=O)(=O)C6CC6)C[C@H]5/C=C\CCCCN(C)C(=O)N4C3)nc(-c3ccncc3)nc2c1C
The CL of the first is 1.8-fold lower: 8 µL/min for the first, 14 µL/min for the second.

For `COc1ccc2c(O[C@@H]3C[C@H]4C(=O)N[C@]5(C(=O)NS(=O)(=O)C6CC6)C[C@H]5/C=C\CCCCCNC(=O)N4C3)nc(-c3ccccc3)nc2c1C`, the CL was 26 µL/min.

Tested on: not listed separately
Test: Apparent permeability across human Caco-2 cells
Assay type: ADME, cell-based
Details: not given

Going from `COc1ccc(-c2nc(O[C@@H]3C[C@H]4C(=O)N[C@]5(C(=O)NS(=O)(=O)C6CC6)C[C@H]5/C=C\CCCCN(C)C(=O)N4C3)c3ccc(OC)c(C)c3n2)cc1` to `COc1ccc2c(O[C@@H]3C[C@H]4C(=O)N[C@]5(C(=O)NS(=O)(=O)C6CC6)C[C@H]5/C=C\CCCCN(C)C(=O)N4C3)nc(-c3ccncc3)nc2c1C`, the Papp falls from 33 ×10⁻⁶ cm/s to 0.4 ×10⁻⁶ cm/s (82-fold).

In the case of `COc1ccc2c(O[C@@H]3C[C@H]4C(=O)N[C@]5(C(=O)NS(=O)(=O)C6CC6)C[C@H]5/C=C\CCCCCNC(=O)N4C3)nc(-c3ccccc3)nc2c1C`, the Papp is reported as 38 ×10⁻⁶ cm/s.

Biological target: not listed separately
Test: Inhibition of HCV 1a NS3/4A protease
Set-up: species or system Hepatitis C virus subtype 1a
Details: not given
Procedure, shortened: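 Enzyme inhibition was determined as Ki against recombinant full-length NS3 enzyme, following a literature procedure, in an external laboratory.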

Going from `CN1CCCC/C=C\[C@@H]2C[C@@]2(C(=O)NS(=O)(=O)C2CC2)NC(=O)[C@@H]2C[C@@H](Oc3nc(N4CCOCC4)nc4ccccc34)C[C@H]2C1=O` to `CN1CCN(c2nc(O[C@@H]3C[C@H]4C(=O)N[C@]5(C(=O)NS(=O)(=O)C6CC6)C[C@H]5/C=C\CCCCN(C)C(=O)[C@@H]4C3)c3ccccc3n2)CC1`, the Ki falls from 6.2 nM to 1.2 nM (5.2-fold). The second binds more tightly here.

First: CC(C)c1csc(-c2nc(O[C@@H]3C[C@H]4C(=O)N[C@]5(C(=O)NS(=O)(=O)C6CC6)C[C@H]5/C=C\CCCCN(C)C(=O)[C@@H]4C3)c3ccccc3n2)n1
Second: COc1ccc2c(O[C@@H]3C[C@H]4C(=O)N[C@]5(C(=O)NS(=O)(=O)C6CC6)C[C@H]5/C=C\CCCCN(C)C(=O)[C@@H]4C3)ncnc2c1C
The Ki of the first is lower: 0.8 nM for the first, > 1000 nM for the second.

First: COc1ccc(-c2nc(O[C@@H]3C[C@H]4C(=O)N[C@]5(C(=O)NS(=O)(=O)C6CC6)C[C@H]5/C=C\CCCCN(C)C(=O)N4C3)c3ccc(OC)c(C)c3n2)cc1
Second: COc1ccc2c(O[C@@H]3C[C@H]4C(=O)N[C@]5(C(=O)NS(=O)(=O)C6CC6)C[C@H]5/C=C\CCCCN(C)C(=O)N4C3)nc(-c3ccncc3)nc2c1C
The Ki of the first is 3-fold higher: 0.6 nM for the first, 0.2 nM for the second. The second binds more tightly here.

Going from `COc1ccc2c(O[C@@H]3C[C@H]4C(=O)N[C@]5(C(=O)NS(=O)(=O)C6CC6)C[C@H]5/C=C\CCCCN(C)C(=O)N4C3)nc(-c3cccc(C)n3)nc2c1C` to `COc1ccc2c(O[C@@H]3C[C@H]4C(=O)N[C@]5(C(=O)NS(=O)(=O)C6CC6)C[C@H]5/C=C\CCCCN(C)C(=O)N4C3)nc(-c3cccnc3)nc2c1C`, the Ki rises from 0.9 nM to 2.8 nM (3.1-fold).

Work on `COc1ccc2c(O[C@@H]3C[C@H]4C(=O)N[C@]5(C(=O)NS(=O)(=O)C6CC6)C[C@H]5/C=C\CCCCCNC(=O)N4C3)nc(-c3ccccc3)nc2c1C` yielded a Ki of 0.3 nM.

Tested on: Hepatitis C virus
Test: Antiviral activity against HCV1b infected in human Huh7 cells assessed as inhibition viral subgenomic replication
Assay type: functional, organism-based, Hepacivirus hominis
Details: genotype 1b, Huh-7
Procedure, shortened: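 Cell-based EC50 was measured in Huh7 cells carrying the subgenomic bicistronic HCV replicon clone ET, with a luciferase read-out.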

Going from `CN1CCCC/C=C\[C@@H]2C[C@@]2(C(=O)NS(=O)(=O)C2CC2)NC(=O)[C@@H]2C[C@@H](Oc3nc(N4CCOCC4)nc4ccccc34)C[C@H]2C1=O` to `CN1CCN(c2nc(O[C@@H]3C[C@H]4C(=O)N[C@]5(C(=O)NS(=O)(=O)C6CC6)C[C@H]5/C=C\CCCCN(C)C(=O)[C@@H]4C3)c3ccccc3n2)CC1`, the EC50 rises from 390 nM to 830 nM (2.1-fold). The first is the more potent here.

Compared with `CC(C)c1csc(-c2nc(O[C@@H]3C[C@H]4C(=O)N[C@]5(C(=O)NS(=O)(=O)C6CC6)C[C@H]5/C=C\CCCCN(C)C(=O)[C@@H]4C3)c3ccccc3n2)n1`, `COc1ccc2c(O[C@@H]3C[C@H]4C(=O)N[C@]5(C(=O)NS(=O)(=O)C6CC6)C[C@H]5/C=C\CCCCN(C)C(=O)[C@@H]4C3)ncnc2c1C` is higher in EC50: 120 nM for the first, > 1000 nM for the second.

Compared with `COc1ccc(-c2nc(O[C@@H]3C[C@H]4C(=O)N[C@]5(C(=O)NS(=O)(=O)C6CC6)C[C@H]5/C=C\CCCCN(C)C(=O)N4C3)c3ccc(OC)c(C)c3n2)cc1`, `COc1ccc2c(O[C@@H]3C[C@H]4C(=O)N[C@]5(C(=O)NS(=O)(=O)C6CC6)C[C@H]5/C=C\CCCCN(C)C(=O)N4C3)nc(-c3ccncc3)nc2c1C` is 2.3-fold higher in EC50: 3 nM for the first, 7 nM for the second.

Going from `COc1ccc2c(O[C@@H]3C[C@H]4C(=O)N[C@]5(C(=O)NS(=O)(=O)C6CC6)C[C@H]5/C=C\CCCCN(C)C(=O)N4C3)nc(-c3cccc(C)n3)nc2c1C` to `COc1ccc2c(O[C@@H]3C[C@H]4C(=O)N[C@]5(C(=O)NS(=O)(=O)C6CC6)C[C@H]5/C=C\CCCCN(C)C(=O)N4C3)nc(-c3cccnc3)nc2c1C`, the EC50 falls from 130 nM to 13 nM (10-fold). The second is the more potent here.

With `COc1ccc2c(O[C@@H]3C[C@H]4C(=O)N[C@]5(C(=O)NS(=O)(=O)C6CC6)C[C@H]5/C=C\CCCCCNC(=O)N4C3)nc(-c3ccccc3)nc2c1C` the EC50 was 23 nM.
